Measurements gathered from unrelated publications.
Organism: Escherichia coli
Effect on: microbial growth

SMILES	assay	system	conditions	MIC
Oc1cc(Cl)ccc1Oc1ccc(Cl)cc1Cl				> 3.2 µg/mL
CSc1ccc(/C=C/c2cc(/C=C3\Sc4ccccc4N3CCCN3CCCC3)c3ccccc3[n+]2C)cc1.[I-]	broth dilution	ATCCBAA2469		32 µg/mL
Oc1cc(Cl)ccc1Oc1ccc(Cl)cc1Cl	broth dilution	MG1655	clinical isolate	0.5 µg/mL
CNC(C)C1CCC(N)C(OC2C(N)CC(N)C(OC3OCC(C)(O)C(NC)C3O)C2O)O1 (stereo not drawn)	broth dilution	R477100		6 µM
C[n+]1ccc(/C=C2\Sc3ccccc3N2CCCN2CCCCC2)c2ccccc21.[I-]	broth dilution	ATCCBAA2469		4 µg/mL
COC(=O)c1cc(-c2cccc(NC(=O)Nc3cccc(Cl)c3)c2)on1	broth dilution	ATCC25922		> 64 µg/mL
COc1cccc(OC)c1C(=O)N[C@@H]1C(=O)N2[C@@H]1SC(C)(C)[C@@H]2C(=O)O	broth dilution	ATCCBAA2469		> 2050 µg/mL
Fc1c(F)c(F)c(-c2c(F)c(F)c(F)c(F)c2F)c(F)c1F		ATCC25922		> 250 µg/mL
CC1(C)S[C@@H]2[C@H](NC(=O)[C@H](N)c3ccccc3)C(=O)N2[C@H]1C(=O)O	broth dilution	MDR	16 h	32 µg/mL
COC(=O)c1cc(-c2cccc(NC(=O)Nc3c(C)cccc3C)c2)on1	broth dilution	ATCC25922		> 64 µg/mL
C[n+]1c(/C=C/c2c[nH]c3ccccc23)cc(/C=C2\Sc3ccccc3N2CCCN2CCCC2)c2ccccc21.[I-]	broth dilution	ATCCBAA2469		4 µg/mL
CN[C@@H]1[C@H](O)[C@H](NC)[C@H]2O[C@@]3(O)C(=O)C[C@@H](C)O[C@H]3O[C@@H]2[C@H]1O	broth dilution	K12, K12		25 µg/mL
COC(=O)c1cc(-c2cccc(NC(=O)Nc3ccc(Cl)cc3Cl)c2)on1	broth dilution	ATCC25922		> 64 µg/mL
CN[C@H](CC(C)C)C(=O)N[C@H]1C(=O)N[C@@H](CC(N)=O)C(=O)N[C@H]2C(=O)N[C@H]3C(=O)N[C@H](C(=O)N[C@H](C(=O)O)c4cc(O)cc(O)c4-c4cc3ccc4O)[C@H](O)c3ccc(c(Cl)c3)Oc3cc2cc(c3O[C@@H]2O[C@H](CO)[C@@H](O)[C@H](O)[C@H]2O[C@H]2C[C@](C)(N)[C@H](O)[C@H](C)O2)Oc2ccc(cc2Cl)[C@H]1O		ATCC10798		> 32 µg/mL
COC(=O)c1cc(-c2cccc(NC(=O)Nc3cccc(C(F)(F)F)c3)c2)on1	broth dilution	ATCC25922		> 64 µg/mL
CCCCCCC#Cc1cncc(-c2nnc(SCc3cc([N+](=O)[O-])cc([N+](=O)[O-])c3)n2C)c1				≥ 20 µg/mL
COC(=O)c1cc(-c2ccc(OC)c(NC(=O)Nc3ccc(Cl)c(Cl)c3)c2)on1	broth dilution	ATCC25922		> 64 µg/mL
CN[C@H](CC(C)C)C(=O)N[C@H]1C(=O)N[C@@H](CC(N)=O)C(=O)N[C@H]2C(=O)N[C@H]3C(=O)N[C@H](C(=O)N[C@H](C(=O)O)c4cc(O)cc(O)c4-c4cc3ccc4O)[C@H](O)c3ccc(c(Cl)c3)Oc3cc2cc(c3O[C@@H]2O[C@H](CO)[C@@H](O)[C@H](O)[C@H]2O[C@H]2C[C@](C)(N)[C@H](O)[C@H](C)O2)Oc2ccc(cc2Cl)[C@H]1O	broth dilution	ATCCBAA2469		> 64 µg/mL
